Results filed as inconclusive are left out. Active and inactive are the calls of the source.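 The calls were made as follows: active = dose curve fitted or showing a partial trend in at least two of three replicates; inactive = fewer than two replicates fitted or trending.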
What follows are compounds tested on parental HEK293, Na-free buffer, Tl+ flux FluoZin2 (assay: native HEK Tl+ uptake potency without sodium – HEK cells, counterscreen 3, counter-screen for KCC2 modulator project, dose response (AID 1738)).
Method in brief: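 assay system = parental HEK cells, FluoZin2-AM dye | buffer or medium = Sodium-free N-methylglucamine chloride buffer, FluoZin2-AM at 0.5 µM | also added = thallium stimulus, pH 7.3 | dosing = 11-point threefold dilution series, top dose 30 µM | signal = fluorescence, 480/540 nm | read-out = EC50 from variable-slope sigmoidal fit of normalized fluorescence slopes | replication = triplicate wells, each replicate curve fitted separately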
With CCOc1cccc(C(=O)NC(=S)Nc2cccc(C)c2)c1 the EC50 was 345 nM.
In the case of O=C(NC(=S)Nc1nc(-c2cccc([N+](=O)[O-])c2)cs1)c1cc(Cl)ccc1Cl, the EC50 is reported as 22400 nM (inactive).
With Oc1ccccc1/C=N/Nc1nc2ccccc2o1 the EC50 was 9460 nM (inactive).
O=C1OC(c2ccc(O)cc2)(c2ccc(O)cc2)c2ccccc21 was tested, and the EC50 was 15400 nM (inactive).
With NC(=S)N=Nc1c(O)n(Cc2ccccc2)c2ccccc12 the EC50 was 71.9 nM (inactive).
In the case of CNC(=O)C(=O)Nc1nc(C23CC4CC(CC(C4)C2)C3)cs1, the EC50 is reported as 61.1 nM.
For N=C1SCC(=O)N1c1ncc(Cc2cccc(Cl)c2)s1, the EC50 was 4430 nM (inactive).
In the case of O=c1c2ccccc2[nH]c(=S)n1CCN1CCC(=C(c2ccc(F)cc2)c2ccc(F)cc2)CC1, the EC50 is reported as 4820 nM (inactive).
CC(C)c1ccc(OCC(=O)NNC(=O)c2cnccn2)cc1 was tested, and the EC50 was 16400 nM (inactive).
COc1ccc(N2C(=S)N=C(Nc3cccc(C)c3)C23CCCCC3)cc1 was tested, and the EC50 was 920 nM.
With COC(=O)[C@@H](NC(=O)O[C@@H]1C(=O)c2ccc(OC)cc2O[C@H]1c1cccc(C(F)(F)F)c1)C(C)C the EC50 was 8160 nM (inactive).
Fc1cccc(F)c1/C=N/NC(=S)Nc1cccnc1 was tested, and the EC50 was 8330 nM (inactive).
For Cc1onc(-c2ccccc2Cl)c1C(=O)NC(=S)Nc1ccc(C(C)C)cc1, the EC50 was 262 nM.
COc1cc(NC(=S)NC(=O)c2ccco2)ccc1NC(=O)C(C)C was tested, and the EC50 was 3630 nM (inactive).
In the case of COc1ccccc1N1CCN(C(=S)NC(=O)/C=C/c2ccccc2)CC1, the EC50 is reported as 1140 nM (inactive).

Reference: PubChem BioAssay AID1738 (Vanderbilt High Throughput Screening Facility, 2009)
